# Data from ChEMBL document CHEMBL1131060, “Salicylhydrazine-containing inhibitors of HIV-1 integrase: implication for a selective chelation in the integrase active site” (J Med Chem, 1998).
# Key:
# CCRF-CEM [1] = assay: Tested for HIV-1 replication in CEM cells.; type: functional, cell-based; settings: Homo sapiens
# Procedure, shortened: (§1)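 CEM T4 lymphocytes, exponentially growing, 5000 cells/well, infected with thawed HIV-1 stock at m.o.i. ~0.1. Compounds dissolved in DMSO, diluted 1:100 in medium, final 1:200. Uninfected drug-treated cells served as toxicity control. Incubation 6 days at 37 °C, 5% CO2. Viability read by XTT formazan absorbance, with microscopic confirmation of protection.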
# [2] = target: T1, Human immunodeficiency virus type 1 integrase (Human immunodeficiency virus 1, UniProt Q7ZJM1); assay: Inhibition of HIV-1 integrase enzyme at 3`- processing stage of DNA integration
# T1 sequence (Q7ZJM1 whole entry): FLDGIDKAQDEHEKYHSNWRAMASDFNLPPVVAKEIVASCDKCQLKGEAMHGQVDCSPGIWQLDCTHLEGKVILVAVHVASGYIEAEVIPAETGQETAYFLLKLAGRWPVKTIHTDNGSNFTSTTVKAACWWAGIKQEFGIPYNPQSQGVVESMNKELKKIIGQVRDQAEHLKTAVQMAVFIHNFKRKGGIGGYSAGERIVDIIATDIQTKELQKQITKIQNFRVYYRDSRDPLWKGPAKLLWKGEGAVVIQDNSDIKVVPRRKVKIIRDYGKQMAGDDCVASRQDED
# CCRF-CEM [3] = assay: Effective concentration was evaluated on HIV-1 infected CEM cells.; type: functional, cell-based; settings: Homo sapiens; procedure, shortened: as §1
# [4] = target: T1, Human immunodeficiency virus type 1 integrase; assay: Inhibitory concentration as 50% inhibition of HIV-1 integrase enzyme at strand transfer stage of DNA integration.
# [5] = target: T1, Human immunodeficiency virus type 1 integrase; assay: Inhibitory concentration was evaluated as 50% inhibition of HIV-1 integrase enzyme at 3`- processing stage of DNA integration in experiment II
# [6] = target: T1, Human immunodeficiency virus type 1 integrase; assay: Inhibitory concentration was evaluated as 50% inhibition of HIV-1 integrase enzyme at strand transfer stage of DNA integration in experiment I
# Procedure, shortened: (§2)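 Purified recombinant HIV-1 integrase (200 nM final) preincubated with inhibitor for 30 min at 30 °C in MOPS/HEPES pH 7.2–7.5 buffer containing 7.5 mM MnCl2 and 10% DMSO. 20 nM 5'-32P-labeled 21-mer duplex oligonucleotide (AE117/AE118) added, then 1 h more. Strand transfer products resolved on denaturing 20% polyacrylamide/urea gels and quantified by phosphorimaging. % inhibition plotted against drug concentration to read IC50.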
# CCRF-CEM [7] = assay: Effective concentration was evaluated on HIV-1 infected CEM cells. (NR-not reached due to cytotoxicity.); type: functional, cell-based; procedure, shortened: as §1
# [8] = target: T1, Human immunodeficiency virus type 1 integrase; assay: Inhibitory concentration was evaluated as 50% inhibition of HIV-1 integrase enzyme at 3`- processing stage of DNA integration in experiment I
# [9] = target: T1, Human immunodeficiency virus type 1 integrase; assay: Inhibitory concentration was evaluated as 50% inhibition of HIV-1 integrase enzyme at strand transfer stage of DNA integration in experiment II; procedure, shortened: as §2
# CCRF-CEM [10] = assay: Effective concentration was evaluated on HIV-1 infected CEM cells; type: functional, cell-based; settings: Homo sapiens; procedure, shortened: as §1
# CCRF-CEM [11] = assay: Effective concentration was evaluated on HIV-1 infected CEM cells.(NR-not reached due to cytotoxicity.); type: functional, cell-based, Homo sapiens; procedure, shortened: as §1
SMILES,IC50 (CCRF-CEM [1]),IC50 [2],IC50 [4],EC50 (CCRF-CEM [7]),further results
CC1=NN(C(=O)c2ccc(Cl)cc2)C(=O)/C1=C/c1ccc(O)cc1,> 15 µM,> 293 µM,> 293 µM,,EC50 (CCRF-CEM [3]): > 15 µM
O=C(NN1C(=O)C(Cl)C1c1ccc([N+](=O)[O-])cc1)c1ccccc1O (stereo not drawn),> 10 µM,,,Not reached,IC50 [5]: 168 µM; IC50 [6]: 155 µM; IC50 [8]: 192 µM; IC50 [9]: 83 µM
COc1ccc(/C=C2/C(=O)N(C(=O)c3ccccc3O)N=C2C)cc1,0.053 µM,0.9 µM,0.6 µM,Not reached,
O=C(O)c1ccccc1C(=O)NNC(=O)c1ccccc1C(=O)O,,> 100 µM,> 100 µM,,
COc1cc(C(=O)NNC(=O)c2ccc(Cl)cc2)cc(OC)c1OC,,> 100 µM,> 100 µM,,
O=C(NNC(=O)c1ccc(Br)cc1)c1ccc(Br)cc1,,> 100 µM,> 100 µM,,
O=C(NNC(=O)c1cccc2ccccc12)c1ccccc1F,,> 100 µM,> 100 µM,,
O=C(NN1C(=O)C(Cl)C1c1ccccc1O)c1ccccc1O (stereo not drawn),8.2 µM,300 µM,264 µM,Not reached,
O=C(NNC(=O)c1cccc2ccccc12)c1ccccc1Br,,> 100 µM,> 100 µM,,
O=C(NNC(=O)c1cccc2ccccc12)c1ccc(Cl)c(Cl)c1,,> 100 µM,> 100 µM,,
O=C(NN1C(=O)C(Cl)C1c1ccccc1Cl)c1ccccc1O (stereo not drawn),> 14.8 µM,,94 µM,Not reached,IC50 [5]: 248 µM; IC50 [8]: 241 µM
O=C(NNC(=O)c1ccc2ccccc2c1)c1ccc(Cl)c(Cl)c1,,> 100 µM,> 100 µM,,
O=C(NNC(=O)c1ccccc1F)c1ccc2ccccc2c1,,> 100 µM,> 100 µM,,
CC1=NN(C(=O)c2ccccc2O)C(=O)/C1=C/c1ccc(O)cc1,0.059 µM,0.6 µM,0.9 µM,Not reached,
COc1cc(C2C(Cl)C(=O)N2NC(=O)c2ccccc2O)cc(OC)c1OC (stereo not drawn),4.4 µM,,73.7 µM,Not reached,IC50 [5]: 75.7 µM; IC50 [8]: 68.8 µM
O=C(NN1C(=O)C(Cl)C1c1cccc(O)c1)c1ccccc1O (stereo not drawn),> 15 µM,,,Not reached,IC50 [5]: 225 µM; IC50 [6]: 236 µM; IC50 [8]: 180 µM; IC50 [9]: 99 µM
COc1cc(/C=C2/C(=O)N(C(=O)c3ccc(Cl)cc3)N=C2C)cc(OC)c1OC,> 17 µM,> 240 µM,> 240 µM,,EC50 (CCRF-CEM [3]): > 17 µM
CC1=NN(C(=O)c2ccccc2O)C(=O)/C1=C/c1ccc([N+](=O)[O-])cc1,0.091 µM,0.8 µM,0.6 µM,Not reached,
O=C(NNC(=O)c1ccccc1Br)c1ccccc1Br,,> 100 µM,> 100 µM,,
O=C(NNC(=O)c1ccccc1F)c1ccccc1F,,> 100 µM,> 100 µM,,
CC1=NN(C(=O)c2ccc(Cl)cc2)C(=O)/C1=C/c1cccc([N+](=O)[O-])c1,> 20 µM,> 270 µM,> 270 µM,,EC50 (CCRF-CEM [10]): > 20 µM
O=C(NN1C(=O)C(Cl)C1c1ccc(O)cc1)c1ccccc1O (stereo not drawn),10.3 µM,> 300 µM,285 µM,Not reached,
Nc1ccccc1C(=O)NNC(=O)c1ccccc1N,> 200 µM,> 100 µM,> 100 µM,,EC50 (CCRF-CEM [10]): > 200 µM

SMILES,IC50 (CCRF-CEM [1]),IC50 [2],IC50 [4],EC50 (CCRF-CEM [7]),further results
O=C(NN1C(=O)C(Cl)C1c1cccc(Cl)c1)c1ccccc1O (stereo not drawn),> 74 µM,,125 µM,Not reached,IC50 [5]: 202 µM; IC50 [8]: 155 µM
CC1=NN(C(=O)c2ccccc2O)C(=O)/C1=C/c1ccccc1O,0.062 µM,,2.8 µM,Not reached,
COc1cc(C(=O)NNC(=O)c2ccc(Cl)c(Cl)c2)cc(OC)c1OC,,> 100 µM,> 100 µM,,
COc1ccc(/C=C2/C(=O)N(C(=O)c3ccc(Cl)cc3)N=C2C)cc1OC,> 35 µM,> 260 µM,> 260 µM,,EC50 (CCRF-CEM [3]): > 35 µM
CC1=NN(C(=O)c2ccc(Cl)cc2)C(=O)/C1=C/c1cccc(O)c1,> 8 µM,> 293 µM,> 293 µM,,EC50 (CCRF-CEM [3]): > 8 µM
O=C(NNC(=O)c1ccc(Cl)c(Cl)c1)c1ccccc1,,> 100 µM,> 100 µM,,
COc1ccc(C2C(Cl)C(=O)N2NC(=O)c2ccccc2O)cc1OC (stereo not drawn),> 50 µM,,106 µM,Not reached,IC50 [5]: 109 µM; IC50 [8]: 125 µM
O=C(NN1C(=O)C(Cl)C1c1c(O)ccc2ccccc12)c1ccccc1O (stereo not drawn),,127 µM,222 µM,,
COc1cc(/C=C2/C(=O)N(C(=O)c3ccccc3O)N=C2C)cc(OC)c1OC,0.24 µM,2 µM,2 µM,Not reached,
COc1ccc(/C=C2/C(=O)N(C(=O)c3ccccc3O)N=C2C)cc1OC,0.15 µM,,,Not reached,
CC1=NN(C(=O)c2ccccc2O)C(=O)/C1=C/c1ccco1,0.6 µM,2.7 µM,2 µM,Not reached,
O=C(NNC(=O)c1ccc(Cl)cc1Cl)c1ccc2ccccc2c1,,> 100 µM,> 100 µM,,
CCOc1ccccc1C(=O)NNC(=O)c1ccccc1OCC,,> 100 µM,> 100 µM,,
CC1=NN(C(=O)c2ccc(Cl)cc2)C(=O)/C1=C/c1ccccc1O,> 21 µM,> 293 µM,> 293 µM,,EC50 (CCRF-CEM [3]): > 21 µM
CC1=NN(C(=O)c2ccc(Cl)cc2)C(=O)/C1=C/c1ccc(Cl)cc1,> 10 µM,> 280 µM,> 280 µM,,EC50 (CCRF-CEM [3]): > 10 µM
COc1cc(C2C(Cl)C(=O)N2NC(=O)c2ccccc2O)ccc1O (stereo not drawn),> 27.5 µM,> 275 µM,262 µM,Not reached,
COc1cc(/C=C2/C(=O)N(C(=O)c3ccccc3O)N=C2C)ccc1O,,0.8 µM,0.6 µM,Not reached,
O=C(NNC(=O)c1ccccc1O)c1ccccc1O,0.1 µM,,,,EC50 (CCRF-CEM [11]): Not reached
CC1=NN(C(=O)c2ccccc2O)C(=O)/C1=C/c1cccc(O)c1,,0.9 µM,7.4 µM,Not reached,
COc1ccc(C2C(Cl)C(=O)N2NC(=O)c2ccccc2O)cc1 (stereo not drawn),> 144 µM,288 µM,167 µM,,
O=C(NNC(=O)c1ccc(Cl)c(Cl)c1)c1ccc(Cl)c(Cl)c1,,> 100 µM,> 100 µM,,
CC1=NN(C(=O)c2ccccc2O)C(=O)/C1=C/c1cccc([N+](=O)[O-])c1,0.098 µM,1.4 µM,2.6 µM,Not reached,
